These results are taken from PMC3356046 (Frontiers in Oncology, 2011).

For series [1], the system named is BP3 human lymphoma cell line. In words: Apoptosis, Annexin V-FITC and propidium iodide assay, BP3. Format: cell-based. In outline:
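BP3 diffuse large B-cell lymphoma cells were grown in RPMI 1640 with 10% FBS and penicillin/streptomycin, then exposed to varying concentrations of test compound for 1 day. They were stained with FITC-Annexin V and propidium iodide and analysed by flow cytometry. Annexin V-negative/PI-negative cells were scored viable. Mean of two independent experiments ± SE.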

For series [2] the following is noted: ref Wang et al., 2006b, Mi et al., 2008; cited from earlier work.

For the molecule `CN(C)CC[C@H](CSc1ccccc1)Nc1ccc(S(=O)(=O)NC(=O)c2ccc(N3CCN(Cc4ccccc4-c4ccc(Cl)cc4)CC3)cc2)cc1[N+](=O)[O-]` [ABT-737], in series [1], the “cytotoxic activity against BP3 cell lines” value is “no cytotoxic activity”.
`Cc1cc2c(C(C)C)c(O)c(O)c(C=O)c2c(O)c1-c1c(C)cc2c(C(C)C)c(O)c(O)c(C=O)c2c1O` [(−) Gossypol]: in series [2], the “oral MTD” value is recorded as about 50 mg/kg.
